Source: ChEMBL document CHEMBL4265984, “Improved potency and reduced toxicity of the antifungal peptoid AEC5 through submonomer modification” (Bioorg Med Chem Lett, 2018)
Converted amounts (≈) assume the structure as drawn.

Columns and labels:
[1] = system: Cryptococcus neoformans; test: Antifungal activity against Cryptococcus neoformans H99S serotype A after 72 hrs by presto blue dye based CLSI method; type: functional, Cryptococcus neoformans var. grubii H99S
[2] = Cytotoxicity against human HepG2 cells after 72 hrs by MTT assay; type: cell-based; conditions: read-out: TD50
[3] = Selectivity index, ratio of TD50 for human HepG2 cells to MIC>90 for Cryptococcus neoformans H99S serotype A; type: toxicity; conditions: read-out: Selectivity Index
[4] = Cytotoxicity against mouse NIH/3T3 cells after 72 hrs by MTT assay; type: cell-based, NIH3T3; conditions: read-out: TD50
[5] = system: Erythrocyte; test: Hemolytic activity in human RBC after 1 hr; type: ADME, cell-based
Procedure, shortened: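 Hemolysis of human red blood cells is reported as HC10, the concentration giving 10% hemolysis, in µg/mL.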

[6] = Hemolytic activity in human RBC at 100 ug/ml after 1 hr relative to control; type: ADME, cell-based, Erythrocyte; conditions: red blood cells (erythrocytes), read-out: Activity
[7] = Selectivity index, ratio of TD50 for mouse NIH/3T3 cells to MIC>90 for Cryptococcus neoformans H99S serotype A; type: toxicity; conditions: read-out: Selectivity Index
[8] = Selectivity index, ratio of HC10 for human RBC to MIC>90 for Cryptococcus neoformans H99S serotype A; type: toxicity; conditions: red blood cells, read-out: Selectivity Index

| SMILES | MIC90 [1] | CC50 at 72 h [2] | selectivity ratio [3] | CC50 at 72 h [4] | HC10 [5] | hemolysis at 1 h, 100 ug/ml [6] | selectivity ratio [7] | selectivity ratio [8] |
| --- | --- | --- | --- | --- | --- | --- | --- | --- |
| CCCCCCCCCCCCCNCC(=O)N(CCCCN)CC(=O)N(CC(N)=O)Cc1ccco1 | 6.3 µg/mL (≈ 12.1 µM) | 56.2 µg/mL (≈ 108 µM) | 9 | 48.6 µg/mL (≈ 93.1 µM) | 56.6 µg/mL | 30.4% | 8 | 9 |
| CCCCCCCCCCCCCNCC(=O)N(CCN)CC(=O)N(CC(N)=O)Cc1cccs1 | 6.25 µg/mL (≈ 12.3 µM) | 40.5 µg/mL (≈ 79.4 µM) | 6 | – | – | – | – | – |
| CCCCCCCCCCCCCNCC(=O)N(CCCCN)CC(=O)N(CC(N)=O)Cc1ncc[nH]1 | 25 µg/mL (≈ 47.9 µM) | 147 µg/mL (≈ 282 µM) | 6 | – | – | – | – | – |
| CC(C)=CCC/C(C)=C/CC/C(C)=C/CNCC(=O)N(CCCCN)CC(=O)N(CCCn1ccnc1)CC(N)=O | 100 µg/mL (≈ 175 µM) | – | – | – | – | – | – | – |
| CCCCCCCCCCCCCCCCNCC(=O)N(CCCCN)CC(=O)N(CC(N)=O)Cc1ccco1 | 3.13 µg/mL (≈ 5.55 µM) | 40.4 µg/mL (≈ 71.7 µM) | 13 | – | – | – | – | – |
| CCCCCCCCCCCCCNCC(=O)N(CCCCN)CC(=O)N(CC(N)=O)Cc1ccccc1 | 3.13 µg/mL (≈ 5.89 µM) | 52.2 µg/mL (≈ 98.2 µM) | 17 | – | – | – | – | – |
| CCCCCCCCCCCCCNCC(=O)N(CCCNC(=N)N)CC(=O)N(CC(N)=O)Cc1cccs1 | 12.5 µg/mL (≈ 22.1 µM) | 40.8 µg/mL (≈ 72.1 µM) | 3 | – | – | – | – | – |
| CCCCCCCCCCCCCNCC(=O)N(CCCCN)CC(=O)N(CC(N)=O)CC1CCCO1 (centres undefined) | 12.5 µg/mL (≈ 23.8 µM) | 170 µg/mL (≈ 324 µM) | 14 | – | – | – | – | – |
| CCCCCCCCNCC(=O)N(CCCCN)CC(=O)N(CC(N)=O)Cc1ccco1 | > 800 µg/mL | – | – | – | – | – | – | – |
| CCCCCCCCCCCCCNCC(=O)N(CCCCN)CC(=O)N(CCc1c[nH]c2ccccc12)CC(N)=O | 3.13 µg/mL (≈ 5.35 µM) | 42.7 µg/mL (≈ 73 µM) | 14 | – | – | – | – | – |
| CNCC(=O)N(CCCCN)CC(=O)N(CC(N)=O)Cc1ccco1 | > 400 µg/mL | > 800 µg/mL | – | – | – | – | – | – |
| CCCCCCCCCCCCCNCC(=O)N(CCCC[N+](C)(C)C)CC(=O)N(CC(N)=O)Cc1cccs1 | 3.13 µg/mL | 91.2 µg/mL | – | 115 µg/mL | 42.6 µg/mL | 46% | – | – |
| CC(C)=CCC/C(C)=C/CNCC(=O)N(CCCCN)CC(=O)N(CC(N)=O)Cc1ccco1 | 400 µg/mL (≈ 841 µM) | – | – | – | – | – | – | – |
| CC(C)=CCC/C(C)=C/CC/C(C)=C/CNCC(=O)N(CCCCN)CC(=O)N(CCc1c[nH]c2ccccc12)CC(N)=O | 100 µg/mL (≈ 165 µM) | – | – | – | – | – | – | – |
| CCCCCCCCCCCCCNCC(=O)N(CCCCN)CC(=O)N(C)CC(N)=O | 50 µg/mL (≈ 110 µM) | 54.3 µg/mL (≈ 119 µM) | 1 | – | – | – | – | – |
| CCCCCCCCCCCCCNCC(=O)N(CCCCCCN)CC(=O)N(CC(N)=O)Cc1cccs1 | 3.13 µg/mL (≈ 5.53 µM) | 56.2 µg/mL (≈ 99.3 µM) | 18 | – | – | – | – | – |
| CCCCCCCCCCCCCNCC(=O)N(CCCN)CC(=O)N(CC(N)=O)Cc1cccs1 | 3.13 µg/mL (≈ 5.98 µM) | 47.3 µg/mL (≈ 90.3 µM) | 15 | – | – | – | – | – |
| CCCCCCCCCCCCCNCC(=O)N(CCCCN)CC(=O)N(CC(N)=O)Cc1cccs1 | 3.13 µg/mL (≈ 5.82 µM) | 79.3 µg/mL (≈ 147 µM) | 25 | 65.9 µg/mL (≈ 123 µM) | 37.2 µg/mL | 48.6% | 21 | 12 |
| CC(C)=CCC/C(C)=C/CC/C(C)=C/CNCC(=O)N(CCCCN)CC(=O)N(CC(N)=O)Cc1cccs1 | 400 µg/mL (≈ 715 µM) | – | – | – | – | – | – | – |
| CCCCCCCCCCNCC(=O)N(CCCCN)CC(=O)N(CC(N)=O)Cc1ccco1 | 400 µg/mL (≈ 834 µM) | – | – | – | – | – | – | – |
| CCCCCCCCCCCCCNCC(=O)N(CCCCN)CC(=O)N(CC(N)=O)Cc1ccncc1 | 25 µg/mL (≈ 46.9 µM) | 104 µg/mL (≈ 195 µM) | 4 | – | – | – | – | – |
| CC(C)=CCC/C(C)=C/CC/C(C)=C/CNCC(=O)N(CCCCN)CC(=O)N(CC(N)=O)Cc1ccco1 | 100 µg/mL (≈ 184 µM) | 800 µg/mL (≈ 1470 µM) | 8 | – | – | – | – | – |
| CCCCCCCCCCCCCNCC(=O)N(CCCCN)CC(=O)N(CCCn1ccnc1)CC(N)=O | 50 µg/mL (≈ 90.9 µM) | 228 µg/mL (≈ 415 µM) | 5 | – | – | – | – | – |
| CCCCCCCCCCCCCNCC(=O)N(C)CC(=O)N(CC(N)=O)Cc1ccco1 | 12.5 µg/mL (≈ 26.9 µM) | 21.1 µg/mL (≈ 45.4 µM) | 2 | – | – | – | – | – |
| CCCCCCCCCCCCCNCC(=O)N(CCCCO)CC(=O)N(CC(N)=O)Cc1cccs1 | 12.5 µg/mL (≈ 23.2 µM) | 31 µg/mL (≈ 57.5 µM) | 3 | – | – | – | – | – |
